Blank lines part the entries; values can stand above or below the compound they belong to.
How the values were obtained:
[1] = Drug metabolism in bile duct-cannulated Sprague-Dawley rat urine assessed as DPH-124921metabolite level at 30 mg/kg, po after 12 hrs by LC-MS/MS analysis; assay type: ADME, organism-based; set-up: dose 30 mg/kg, route oral; conditions: in vivo
Outline: (§1)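 Male bile-duct-cannulated Sprague-Dawley rats (n=3), fasted overnight, received 30 mg/kg by gavage in 0.5% methylcellulose. Urine and bile were collected 0-12 h and pooled by equal percentage weight across animals, then centrifuged. Supernatants were profiled by LC/MS/MS. Bile was also treated with β-glucuronidase in pH 4.8 acetate buffer, 37°C, 16 h.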

[2] = Drug metabolism in bile duct-cannulated Sprague-Dawley rat urine assessed as BMS-572273 metabolite level at 30 mg/kg, po after 12 hrs by LC-MS/MS analysis; assay type: ADME, organism-based; set-up: dose 30 mg/kg, route oral; conditions: in vivo; outline: as §1
[3] = Drug metabolism in bile duct-cannulated Sprague-Dawley rat urine assessed as DPH-123554 metabolite level at 30 mg/kg, po after 12 hrs by LC-MS/MS analysis; assay type: ADME, organism-based; set-up: dose 30 mg/kg, route oral; conditions: in vivo; outline: as §1
[4] = system: Liver microsome; assay: Drug metabolism in human liver microsomes assessed as BMS-572273 metabolite formation at 100 uM after 1 hr in presence of NADPH and ketoconazole; assay type: ADME
[5] = AUC (infinity) in Sprague-Dawley rat at 1 mg/kg, iv; assay type: ADME, organism-based; set-up: time infinity, dose 1 mg/kg, route intravenous; conditions: plasma
Outline: (§2)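 Male Sprague-Dawley rats (n=3 per route, 0.34-0.35 kg, cannulated), fasted ~18 h pre-dose and 4 h post-dose. Dosing was 1 mg/kg IV bolus in 20% ethanol/saline via the jugular cannula, or 5 mg/kg oral gavage in 0.5% aqueous methylcellulose. Jugular blood was sampled 0-96 h. Plasma was assayed by validated LC/MS/MS (LLOQ 1.00 ng/ml), and AUC(INF) was derived by noncompartmental mixed log-linear trapezoidal analysis.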

[6] = Terminal half life in Sprague-Dawley rat at 1 mg/kg, iv; assay type: ADME, organism-based; set-up: dose 1 mg/kg, route intravenous; conditions: in vivo, read-out: beta t1/2 (converted)
Outline: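 Male Sprague-Dawley rats (n=3 per route, 0.34–0.35 kg) with jugular cannulas, fasted about 18 h before and 4 h after dosing. IV dose of 1 mg/kg in 20% ethanol/saline; oral dose of 5 mg/kg by gavage in 0.5% methylcellulose. Plasma sampled 0–96 h and assayed by LC/MS/MS (LLOQ 1.00 ng/ml). Noncompartmental analysis.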

[7] = AUC (infinity) in Sprague-Dawley rat at 5 mg/kg, po; assay type: ADME, organism-based; set-up: time infinity, dose 5 mg/kg, route oral; conditions: plasma; outline: as §2
[8] = AUC (infinity) in beagle dog at 5 mg/kg, po; assay type: ADME, organism-based, Canis lupus familiaris; set-up: time infinity, dose 5 mg/kg, route oral; conditions: plasma
Outline: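 Male beagle dogs (n=3, 10.1-12.7 kg) in a one-way IV/PO crossover with one-week washout, fasted ~15 h pre-dose and 4 h post-dose. Dosing was 1 mg/kg IV bolus into the saphenous vein in DMA:propylene glycol:water (1:7:2), or 5 mg/kg gavage in 0.5% methylcellulose. Blood was sampled 0-96 h. Plasma was assayed by LC/MS/MS (LLOQ 1.00 ng/ml) with noncompartmental analysis; Cmax was observed directly.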

[9] = Cmax in chimpanzee at 1 mg/kg, po; assay type: ADME, organism-based, Pan troglodytes; set-up: dose 1 mg/kg, route oral; conditions: in vivo
Outline: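 Two fasted male chimpanzees (58, 72 kg) received 1 mg/kg orally as a suspension in 0.5% methylcellulose/orange drink with 1% Tween 80 (1:1). Blood was sampled 0-96 h post-dose. Plasma was assayed by validated LC/MS/MS (LLOQ 1.00 ng/ml). Noncompartmental analysis gave AUC(INF) by the mixed log-linear trapezoidal method, with Cmax observed directly; values are mean (min, max).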

[10] = system: Liver microsome; assay: Drug metabolism in human liver microsomes assessed as DPH-123554 metabolite formation at 100 uM after 1 hr in presence of NADPH and ketoconazole; assay type: ADME
[11] = target: T1, Corticotropin-releasing factor-binding protein (Homo sapiens, UniProt P24387); assay: Binding affinity to CRF-binding protein (unknown origin)
T1 sequence (P24387 whole entry): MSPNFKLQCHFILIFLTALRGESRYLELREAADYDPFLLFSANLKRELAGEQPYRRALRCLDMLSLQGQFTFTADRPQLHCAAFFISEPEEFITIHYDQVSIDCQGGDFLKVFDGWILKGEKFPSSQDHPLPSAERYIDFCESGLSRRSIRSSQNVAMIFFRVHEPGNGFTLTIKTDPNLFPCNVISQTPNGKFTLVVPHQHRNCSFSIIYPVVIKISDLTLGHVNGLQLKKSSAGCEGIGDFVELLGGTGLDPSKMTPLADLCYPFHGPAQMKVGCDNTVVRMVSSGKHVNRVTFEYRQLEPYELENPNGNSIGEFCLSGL

[12] = Apparent permeability from apical to basolateral side in human Caco2 cells; assay type: ADME, cell-based; conditions: Caco-2
Outline: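 Caco-2 cells (passage 50-60) were seeded at 60,000 cells/cm2 on polycarbonate Transwells and cultured 21-25 days. Transport buffer was HBSS with 2% DMA, pH 7.4. Compound was applied apically at 25 µM at 37°C. Only monolayers with TEER 400-500 Ω cm2 at start and end were used, with mannitol as an integrity probe. Papp = (dQ/dt)/(A×C0).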

[13] = Protein binding in rat serum after 3 hrs by equilibrium dialysis; assay type: ADME, cell-free; conditions: read-out: PB (converted)
Outline: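 Equilibrium dialysis of serum spiked to final 12.8, 25.6 and 38.5 µM against 134 mM phosphate buffer, pH 7.4, through a 10,000 Da cutoff membrane. Cells rotated at 20 rpm, 37°C, 3 h. Percent unbound taken as buffer concentration divided by serum concentration.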

[14] = system: Serum; assay: Metabolic stability in rat serum after 3 hrs by equilibrium dialysis; assay type: ADME, cell-free
Outline: (§3)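 Stability assessed in the serum samples from the equilibrium-dialysis setup: compound at final 12.8, 25.6 and 38.5 µM, dialysed against 134 mM phosphate buffer, pH 7.4, at 37°C with rotation at 20 rpm. Samples monitored for degradants over the 3-h incubation.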

[15] = system: Serum; assay: Metabolic stability in dog serum after 3 hrs by equilibrium dialysis; assay type: ADME, cell-free, Canis lupus familiaris; outline: as §3
[16] = Drug metabolism in beagle dog hepatocytes assessed as […] at 25 uM after 3 hrs by HPLC analysis; assay type: ADME, cell-based, Canis lupus familiaris, Hepatocyte
[17] = Drug metabolism in cynomolgus monkey cryopreserved hepatocytes assessed as […] at 25 uM after 3 hrs by HPLC analysis; assay type: ADME, cell-based, Macaca fascicularis, Hepatocyte
[18] = Drug metabolism in human cryopreserved hepatocytes assessed as […] at 25 uM after 3 hrs by HPLC analysis; assay type: ADME, cell-based, Hepatocyte
[19] = Drug metabolism in mouse hepatocytes assessed as decrease of compound level at 25 uM after 3 hrs by HPLC analysis; assay type: ADME, cell-based, Hepatocyte; conditions: read-out: Drug metabolism
[20] = Drug metabolism in beagle dog hepatocytes assessed as decrease of compound level at 25 uM after 3 hrs by HPLC analysis; assay type: ADME, cell-based, Canis lupus familiaris, Hepatocyte; conditions: read-out: Drug metabolism
Outline: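 Mouse, rat, dog, monkey and human hepatocytes (trypan blue viability checked) at 1.0×10^6 cells/ml in Krebs-Henseleit buffer were incubated with 25 µM compound, in duplicate. Conditions were 37°C, 95/5 O2/CO2, orbital shaking, 3 h. 7-Ethoxycoumarin and 7-hydroxycoumarin (100 µM) served as positive controls, with a cell-free negative control. Reactions were quenched with ice-cold acetonitrile, then sonicated and centrifuged; supernatants were analysed by LC/MS/MS.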

[21] = Oral bioavailability in chimpanzee at 1 mg/kg; conditions: Pan troglodytes, in vivo

Drug metabolism [1]: metabolite_detected
SMILES: COc1ccc(-c2c(C)nn3c(N)nc(C)nc23)c(C)n1

Drug metabolism [2]: metabolite_detected
SMILES: COc1ccc(-c2c(C)nn3c(O)nc(C)nc23)c(C)n1

Drug metabolism [3]: metabolite_detected
SMILES: CC[C@@H](C)Nc1nc(C)nc2c(-c3ccc(O)nc3C)c(C)nn12

Drug metabolism [4]: metabolite_not_detected
AUC(0-inf) [5]: 2.9 µM·h
half-life [6]: 13.5 h
AUC(0-inf) [7]: 5.82 µM·h
AUC(0-inf) [8]: 13 µM·h
Cmax [9]: 1070 nM
Drug metabolism [10]: metabolite_not_detected
IC50 [11]: > 1000 nM
Papp A→B [12]: 17 ×10⁻⁶ cm/s
fraction unbound at 3 h [13]: 0.064
Stability [14]: Stable
Stability [15]: Stable
Drug metabolism [16]: metabolite_detected
Drug metabolism [17]: metabolite_detected
Drug metabolism [18]: metabolite_detected
metabolised at 3 h, 25 µM [19]: 75%
metabolised at 3 h, 25 µM [20]: 61%
bioavailability [21]: 58.5%
SMILES: CC[C@@H](C)Nc1nc(C)nc2c(-c3ccc(OC)nc3C)c(C)nn12 [PEXACERFONT]

Source: ChEMBL document CHEMBL3526146, “In vitro and in vivo metabolism and pharmacokinetics of BMS-562086, a potent and orally bioavailable corticotropin-releasing factor-1 receptor antagonist” (Drug Metab Dispos, 2012)
